In data set [1] the target is T1, CYP1A1 (Mus musculus, UniProt P00184).
T1 sequence (P00184 whole entry): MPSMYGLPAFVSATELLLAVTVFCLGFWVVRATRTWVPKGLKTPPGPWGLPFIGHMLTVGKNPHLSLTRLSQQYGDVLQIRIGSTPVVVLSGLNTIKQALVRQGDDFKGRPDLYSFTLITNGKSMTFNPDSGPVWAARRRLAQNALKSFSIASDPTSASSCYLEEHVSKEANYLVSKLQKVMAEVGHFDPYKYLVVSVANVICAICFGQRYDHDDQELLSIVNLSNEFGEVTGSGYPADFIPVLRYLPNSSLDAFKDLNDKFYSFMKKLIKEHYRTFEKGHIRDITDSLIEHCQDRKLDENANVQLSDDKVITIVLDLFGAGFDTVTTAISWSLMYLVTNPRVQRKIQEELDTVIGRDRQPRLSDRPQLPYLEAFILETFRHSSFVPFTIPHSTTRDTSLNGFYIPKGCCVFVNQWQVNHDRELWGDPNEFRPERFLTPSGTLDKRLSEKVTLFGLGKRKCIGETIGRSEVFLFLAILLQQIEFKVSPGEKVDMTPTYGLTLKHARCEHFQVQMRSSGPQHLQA
Nature of the data set: Induction of CYP1A1 activity in mouse Hepa-1c1c7 cells assessed as induction ratio at 0.01 uM after 48 hrs by EROD assay relative to control. It is filed as ADME, cell-based.

For data set [2], the target named is NAD(P)H dehydrogenase [quinone] 1 (Mus musculus) (UniProt Q64669). Nature of the data set: Induction of NQO1 activity in mouse Hepa-1c1c7 cells assessed as induction ratio at 0.01 uM after 48 hrs by MTT assay relative to control. It is filed as cell-based. A digest of the protocol:
(§1)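 Hepa1c1c7 cells, 10,000 per well, 24 h, were then treated 48 h (DMSO ≤0.5%). Digitonin/EDTA lysates were assayed for menadione-dependent MTT-formazan formation using a G6P/G6PDH NADPH-generating mix with FAD at pH 7.4. The reaction ran 5 min, was stopped with dicoumarol, and read at A590. Degree of induction = (A test − blank)/(A control − blank). Ratios were read off the induction–concentration plot at the EROD test concentration.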

For data set [3] the target is unchanged. Nature of the data set: Induction of NQO1 activity in mouse Hepa-1c1c7 cells assessed as drug level required to double basal enzyme activity after 48 hrs by MTT assay. It counts as cell-based. A digest of the protocol:
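Hepa1c1c7 cells were grown in α-MEM with charcoal-treated FCS, 10,000 per well, 24 h. Compound was given 48 h (DMSO ≤0.5%) over a 10–100-fold range below cytotoxic levels, up to 25 µM. Cells were lysed with digitonin/EDTA. NQO1 was assayed by menadione-driven MTT reduction (G6P/G6PDH/NADP, FAD, Tris pH 7.4), quenched with dicoumarol, A590. CD is the concentration doubling basal activity, taken from the induction–concentration plot; mean ± SD, n = 3.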

Data set [4] can be described thus: Ratio of induction of NQO1 activity to induction of CYP1A1 activity in mouse Hepa-1c1c7 cells at 0.01 uM after 48 hrs.
The subject of data set [5] is HCT-116. Nature of the data set: Antiproliferative activity against human HCT116 cells after 72 hrs by MTT assay. It is filed as functional, cell-based. The conditions noted are these: HCT-116, 72 h. A digest of the protocol: (§2)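 Cells seeded at 10,000 (MCF7), 4000 (HCT116) or 5000 (CCL186) per well and grown 24 h; MCF7 and CCL186 in EMEM with pyruvate, glutamine, 10% FBS; HCT116 in McCoy's 5A with 10% FBS. Compounds from DMSO stocks (≤1% DMSO final), 72 h exposure; MTT 0.5 mg/ml for 3 h, formazan in DMSO read at 590 nm. IC50 from sigmoidal survival curve, three separate occasions.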

The subject of data set [6] is MCF7. As to the kind of experiment: Antiproliferative activity against human MCF7 cells after 72 hrs by MTT assay. The conditions noted are these: MCF7, 72 h. It counts as functional, cell-based. A digest of the protocol:
as §2

Data set [7] is described as follows: Antiproliferative activity against human CCL186 cells after 72 hrs by MTT assay. It counts as cell-based. Conditions: CCL186, 72 h. A digest of the protocol: as §2
In general terms: Tetrazolium assays rely on reduction of a dye to a coloured formazan, in cell work by metabolically active cells.

Data set [8] concerns MCF7. As to the kind of experiment: Selectivity ratio of IC50 for human CCL186 cells to IC50 for human MCF7 cells. A digest of the protocol:
(§3)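 MTT assay. MCF7 and CCL186 cells were grown in EMEM/10% FBS, HCT116 in McCoy's 5A/10% FBS. Seeding was 10,000 (MCF7), 4000 (HCT116) and 5000 (CCL186) cells per well, 24 h. Compound exposure was 72 h, DMSO ≤1% final. MTT 0.5 mg/ml for 3 h, formazan dissolved in DMSO, A590. IC50 came from sigmoidal survival curves, with 3 separate occasions per concentration. Ratio = IC50 CCL186 / IC50 of the cancer line.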

Data set [9] can be described thus: Selectivity ratio of IC50 for human CCL186 cells to IC50 for human HCT116 cells. It is filed as ADME, cell-based, HCT-116. Conditions: CCL186 cells and HCT116 cells, read-out: Ratio IC50. A digest of the protocol: as §3
Data set [10] has as its system HCT-116. As to the kind of experiment: Cell cycle arrest in human HCT116 cells released from G1 block assessed as accumulation at sub G1 phase at 30 uM after 24 hrs by flow cytometry. It counts as functional.
Data set [11] has as its system HCT-116. As to the kind of experiment: Cell cycle arrest in human HCT116 cells released from G2 block assessed as accumulation at sub G1 phase at 30 uM after 24 hrs by flow cytometry. It counts as functional. Background: Flow cytometry measures light scatter and fluorescence of single cells or particles in a stream.
The test system of data set [12] is HCT-116. Nature of the data set: Cell cycle arrest in human HCT116 cells released from G1 block assessed as accumulation at G1 phase at 30 uM after 24 hrs by flow cytometry. It counts as functional.
Data set [13] relates to HCT-116. Nature of the data set: Cell cycle arrest in human HCT116 cells released from G2 block assessed as accumulation at G1 phase at 30 uM after 24 hrs by flow cytometry. It counts as functional.
The subject of data set [14] is HCT-116. Nature of the data set: Cell cycle arrest in human HCT116 cells released from G1 block assessed as accumulation at S phase at 30 uM after 24 hrs by flow cytometry. It is filed as functional.
Data set [15] has as its system HCT-116. As to the kind of experiment: Cell cycle arrest in human HCT116 cells released from G2 block assessed as accumulation at S phase at 30 uM after 24 hrs by flow cytometry. It is filed as functional.
The test system of data set [16] is HCT-116. Nature of the data set: Cell cycle arrest in human HCT116 cells released from G1 block assessed as accumulation at G2/M phase at 30 uM after 24 hrs by flow cytometry. It is filed as functional.
The nature of data set [17]: Cytotoxicity against mouse Hepa-1c1c7 cells after 48 hrs by MTT assay. It counts as cell-based. The conditions noted are these: hepa-1c1c7, 48 h. A digest of the protocol:
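Murine hepatoma cells in α-MEM with 10% heat- and charcoal-treated fetal calf serum, passages 6–17; MTT read-out as for the cancer lines but with 48 h compound exposure. Highest concentration tested 25 µM. IC50 from survival-versus-concentration curve; mean and SD, n = 3.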

Data set [18] has as its system HCT-116. Nature of the data set: Cell cycle arrest in human HCT116 cells released from G2 block assessed as accumulation at G2/M phase at 30 uM after 24 hrs by flow cytometry. It is filed as functional.
The subject of data set [19] is HCT-116. As to the kind of experiment: Cell cycle arrest in human HCT116 cells released from G1 block assessed as accumulation at sub G1 phase at 10 uM after 24 hrs by flow cytometry. It is filed as functional.
Data set [20] concerns HCT-116. As to the kind of experiment: Cell cycle arrest in human HCT116 cells released from G2 block assessed as accumulation at sub G1 phase at 10 uM after 24 hrs by flow cytometry. It is filed as functional.
The test system of data set [21] is HCT-116. Nature of the data set: Cell cycle arrest in human HCT116 cells released from G1 block assessed as accumulation at G1 phase at 10 uM after 24 hrs by flow cytometry. It counts as functional.
The subject of data set [22] is HCT-116. Nature of the data set: Cell cycle arrest in human HCT116 cells released from G2 block assessed as accumulation at G1 phase at 10 uM after 24 hrs by flow cytometry. It counts as functional.
In data set [23] the test system is HCT-116. Nature of the data set: Cell cycle arrest in human HCT116 cells released from G1 block assessed as accumulation at S phase at 10 uM after 24 hrs by flow cytometry. It counts as functional.
Data set [24] relates to HCT-116. Nature of the data set: Cell cycle arrest in human HCT116 cells released from G2 block assessed as accumulation at S phase at 10 uM after 24 hrs by flow cytometry. It counts as functional.
Data set [25] relates to HCT-116. As to the kind of experiment: Cell cycle arrest in human HCT116 cells released from G1 block assessed as accumulation at G2/M phase at 10 uM after 24 hrs by flow cytometry. It is filed as functional.
For data set [26], the system named is HCT-116. Nature of the data set: Cell cycle arrest in human HCT116 cells released from G2 block assessed as accumulation at G2/M phase at 10 uM after 24 hrs by flow cytometry. It is filed as functional.
Data set [27] concerns the target NAD(P)H dehydrogenase [quinone] 1 (Mus musculus) (UniProt Q64669). As to the kind of experiment: Induction of NQO1 activity in mouse Hepa-1c1c7 cells assessed as induction ratio at 0.05 uM after 48 hrs by MTT assay relative to control. It counts as cell-based. A digest of the protocol:
as §1

Data set [28] addresses T1, CYP1A1. Nature of the data set: Induction of CYP1A1 activity in mouse Hepa-1c1c7 cells assessed as induction ratio at 0.05 uM after 48 hrs by EROD assay relative to control. It is filed as ADME, cell-based. A digest of the protocol: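 About 10,000 Hepa1c1c7 cells/well cultured 24 h, then compound (0.5% DMSO final) for 48 h, at roughly 4 × the concentration doubling NQO1 activity. After PBS wash, cells given 5 µM 7-ethoxyresorufin plus 2 mM salicylamide, 37 °C, 40 min; resorufin fluorescence ex 530/em 590 nm, corrected for compound fluorescence. Ratio = (treated − blank)/(DMSO control − blank); mean ± SD, n = 3.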

Chain of NAD(P)H dehydrogenase [quinone] 1 (Mus musculus) (Q64669 whole entry): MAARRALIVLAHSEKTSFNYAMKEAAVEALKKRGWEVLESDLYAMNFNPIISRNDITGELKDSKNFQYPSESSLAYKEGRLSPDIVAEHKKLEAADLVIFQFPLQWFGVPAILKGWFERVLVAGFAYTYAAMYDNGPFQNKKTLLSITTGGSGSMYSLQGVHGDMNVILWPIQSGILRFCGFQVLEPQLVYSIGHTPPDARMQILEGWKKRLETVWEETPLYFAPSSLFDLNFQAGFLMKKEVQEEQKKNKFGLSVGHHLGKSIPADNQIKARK

The term fold induction denotes the signal under treatment as a multiple of the control signal. In the case of `O=c1cc(-c2ccccc2)oc2ccc3ccccc3c12` [BETA-NAPHTHOFLAVONE], the fold induction at 48 h, 0.01 µM at CYP1A1 [1] was determined as 1.13. Further, the Ratio in data set [2] was 1.83; in data set [4] it was 1.62. The CD in [3] stood at 0.028 µM.

One may read the IC50 as the midpoint of a concentration-inhibition curve. Turning to `O=C1Nc2ccccc2/C1=C\c1cccc2ccccc12`, the IC50 turned out to be 3.9 µM with HCT-116 [5], 19.6 µM in the data set on MCF7 [6], 25 µM in [7] and 18.6 µM in [17]. For the same compound, the “Ratio IC50” value in the data set with MCF7 [8] worked out at 6.4. In data set [9], the selectivity ratio was 1.3. In addition, the Activity with HCT-116 [10] is 2.96%; with HCT-116 [11], 5.68%; in the data set with HCT-116 [12], 32.69%; with HCT-116 [13], 51.32%; in the data set with HCT-116 [14] it was 26.91%; with HCT-116 [15] it was 14.61%. For the same compound, the Activity with HCT-116 [16] amounted to 38.42%; with HCT-116 [18], 28.26%.

Turning to `COc1ccc(OC)c(/C=C2/C(=O)Nc3ccccc32)c1`, the IC50 is 5.1 µM in the data set with HCT-116 [5], 7.7 µM with MCF7 [6], 18.1 µM in data set [7] and more than 25 µM in [17]. Also, in the data set with MCF7 [8], the “Ratio IC50” value worked out at 3.5. For the same compound, the selectivity ratio in [9] amounted to 2.4. Also, the Activity in the data set on HCT-116 [19] came out at 2.64%; with HCT-116 [20] it was 9.83%; with HCT-116 [21] it was 24.24%; with HCT-116 [22] it was 39.33%; with HCT-116 [23], 26.68%; in the data set with HCT-116 [24] it was 16.68%. The Activity in the data set with HCT-116 [25] is 46.51%; with HCT-116 [26] it was 34.26%. For the same compound, the Ratio in data set [27] amounted to 3.32. On CYP1A1 [28], the fold induction at 48 h, 0.05 µM amounted to 3.08.

Source of the values: ChEMBL document CHEMBL1153905, “Functionalized 3-benzylidene-indolin-2-ones: inducers of NAD(P)H-quinone oxidoreductase 1 (NQO1) with antiproliferative activity” (Bioorg Med Chem, 2009).
